This is a sample that favours compounds with a hit; in the whole collection about 1.3% have one here.
CRFR2-BP antag: blocks CRF-induced signaling of the CRF-BP/CRF-R2 complex; HEK293 CRF-R2/CRF-BP, CRF-induced calcium fluorescence; actives 0.59% (n = 350,000); AID 588475; inhibition, % at 11.8 µM;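 active = inhibition of the ligand-induced calcium signal above about 50% at the single tested concentration, limit read from the data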
CRFR2-BP ag: agonists of human CRF-binding protein/CRF-R2 receptor complex | HEK293 CRF-R2/CRF-BP, calcium dye fluorescence (FLIPR); percent of saturating CRF peptide response | activation, % at 13.2 µM | actives 0.46% (n = 350,000) | AID 588473;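 active = activation of at least 50%, plus an integration ratio under a set limit after plate pattern correction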;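 also: plate controls were neutral control wells without compound for no effect and CRF at EC100 for full effect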
DDE Tn7 FP inh: DD(E)-Tn7 binding inhibition, primary FP screen. P02675. FP displacement of FITC-Tn7 peptide from fibrin DD(E); 0% = median of compound wells per plate. inhibition, % at 8.3 µM. actives 0.13% (n = 370,000). AID 720508;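 active = inhibition above the mean of compounds falling within the control limits plus 3 SD of them, cut at about 14% in these data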;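 also: 0% = plate median of compound wells and 100% = 10 µM Aha-Tn7 peptide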
Target sequence (P02675 whole entry, looked up): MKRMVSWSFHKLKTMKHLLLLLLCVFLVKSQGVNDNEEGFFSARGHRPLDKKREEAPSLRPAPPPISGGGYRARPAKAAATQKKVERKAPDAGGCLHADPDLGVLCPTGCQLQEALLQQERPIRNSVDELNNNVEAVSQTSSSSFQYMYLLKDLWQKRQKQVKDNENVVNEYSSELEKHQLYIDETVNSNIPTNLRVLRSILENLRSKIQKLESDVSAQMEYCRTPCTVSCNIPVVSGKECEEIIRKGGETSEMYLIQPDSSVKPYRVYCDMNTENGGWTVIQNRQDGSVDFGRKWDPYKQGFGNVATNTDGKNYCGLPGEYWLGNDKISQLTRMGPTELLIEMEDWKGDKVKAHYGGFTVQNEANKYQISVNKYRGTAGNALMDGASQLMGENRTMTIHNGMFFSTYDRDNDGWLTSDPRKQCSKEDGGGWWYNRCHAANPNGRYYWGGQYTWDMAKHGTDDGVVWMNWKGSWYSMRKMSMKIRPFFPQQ
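Also added: labelled Tn7 tracer, 0.1 µM; Assay system: human fibrin DD(E) protein; Amount: 2 µM fibrin DD(E); Schedule: 10 min compound pre-incubation, 3 h probe incubation at room temperature; Repeats: one replicate per compound; Read-out basis: percent inhibition; Measured by: fluorescence polarization of the labelled Tn7 tracer.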
Tn6 DDE FP: DD(E)-Tn6 binding inhibition, primary FP screen. Fibrin DD(E) TRITC-Tn6 fluorescence polarization displacement. inhibition, % at 8.3 µM. P02675. actives 0.21% (n = 370,000);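 active = inhibition above a per-campaign cutoff: mean of compounds within control limits plus 3 SD, cut at about 15% in these data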;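 also: 0% = median of all compound wells on the plate and 100% = blocking peptide control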
* hit, by the source's call; nt = no result given.

SMILES	CRFR2-BP antag	CRFR2-BP ag	DDE Tn7 FP inh	Tn6 DDE FP
O=C(NC(C(=O)N/N=C/c1ccccc1)c1n[nH]c(=O)c2ccccc12)c1ccccc1 (stereo not given)	-17	98*	2	0
Clc1ccc2nncn2n1	77*	0	-1	-3
Cc1cc2ncn(S(=O)(=O)N3CCOCC3)c2cc1C	-18	1	-2	5
COc1ccc(CN2C3=N[C@H](c4ccccc4)CC(=O)N3/C(=C\c3ccccc3)C2c2ccco2)c(OC)c1 (stereo not given in full)	nt	nt	9	-7
CCOc1ccccc1-c1c2cc(O)c(=O)cc-2oc2cc(O)c(O)cc12	-219	260*	nt	nt
N#CC1=C(N)OC2=C(CC/C2=C\c2ccccc2)C1c1ccccc1 (stereo not given)	-349	300*	-6	4
Cc1ccc(C(=O)N/N=C(/CC(=O)c2cccs2)C(F)(F)F)cc1	80*	20	-4	1
COc1ccc(CCC(=O)Nc2nccs2)cc1OC	-18	-1	-3	-3
COc1cc(/C=C2/SC(=S)N(Cc3ccccc3)C2=O)ccc1OS(C)(=O)=O	-2	0	5	3
CCCCNC(=O)C[C@@H]1C(=O)N(CCc2ccc(Cl)cc2)C2=CCCCC[C@]21C(=O)OC	nt	nt	1	1
CCOc1ccccc1NC(=O)c1cc2ccccc2oc1=O	0	2	-8	0
CCOc1ccc2c(c1)/C(=C(\C(Cl)=C(Cl)Cl)[N+](=O)[O-])N2	2	1	-7	-2
CCOC(=O)/C(=C\C=C1/Sc2cc(OCC)c(OCC)cc2N1CC)C(C)=O	-414	322*	-48	-3
c1ccc(C2=NN(c3ccccc3)CC2)cc1	0	-1	0	-2
COc1ccc(OC)c(S(=O)(=O)Nc2ccc(OCC(=O)O)cc2)c1	-1	-1	-8	-3
CCOc1ccc(C(=O)Nc2cnn(Cc3ccc(Cl)c(Cl)c3)c2)cc1	73*	5	6	-8
Cn1cc(/C=C2\SC(=S)N(NC(=O)c3ccccc3)C2=O)c2ccccc21	-112	72*	-11	6
Cc1ccc(C2C(C#N)=C(N)SC(N)=C2C#N)c(C)c1	-89	133*	nt	nt
O=C(CN1C2CCCC1CC(NC(=O)C1CCCCC1)C2)Nc1ccccc1C(F)(F)F (stereo not given)	16	0	6	-2
Cc1nc2c(-c3ccccc3)c(C)nn2c(N)c1-c1ccccc1	-13	3	-11	-11
N#CC(C#N)=C1C=C2C=C(N3CCCCC3)CCC2CC1 (stereo not given)	-154	187*	nt	nt
N#Cc1ccc(CCc2ccccc2)[nH]c1=O	-3	1	5	0
Cc1ccc(Sc2c(C=O)c3ccccc3n2C)cc1	58*	9	6	-1
O=C(NCCc1ccccc1)OCc1cn(-c2ccc(Cl)cc2)nn1	nt	nt	-3	4
Cc1cc([N+](=O)[O-])c2ccccc2c1NS(=O)(=O)c1ccccc1	119*	-1	0	-3
SMILES	CRFR2-BP antag	CRFR2-BP ag	DDE Tn7 FP inh	Tn6 DDE FP
CCOC(=O)[C@]12CCCC3=C1N(CCC3)C(=O)[C@@H](CC(=O)NCc1ccc(OC)c(OC)c1)C2	nt	nt	1	5
CCOc1ccccc1/C=C(/NC(=O)c1ccccc1)C(=O)NC(C)c1ccccc1 (stereo not given)	113*	-1	-1	-11
O=C(NC(=S)N1CCN(c2ccc(F)cc2)CC1)c1cccs1	50*	1	2	2
CC(C)C1Nc2c(O)cc(Cl)c([N+](=O)[O-])c2C2C=CCC21 (stereo not given)	59*	33	0	4
CCOC(=O)[C@]12CCCCC/C=C\1N(Cc1ccc(OC)cc1)C(=O)[C@H]2CC(=O)NCc1cccc2ccccc12	nt	nt	3	3
Cc1nn(C(C)C(=O)O)c(=O)c2ccccc12 (stereo not given)	57*	-4	5	7
Cc1cc(C)cc(NC(=O)C2CCCN(c3nccc(C)n3)C2)c1 (stereo not given)	54*	1	nt	nt
CCOc1ccc(NC(=O)CSc2ccc3nnc(-c4cccnc4)n3n2)cc1	125*	1	-5	-3
C(/C=C\c1ccco1)=NN1CCN(Cc2cccc3ccccc23)CC1	nt	nt	1	0
COC(=O)[C@]12C[C@H](CC(=O)NCc3cccs3)C(=O)N(Cc3cccc4ccccc34)C1=C[C@H](C(C)(C)C)O[C@@H]2C	nt	nt	-7	-3
COc1ccc(-c2c[n+](CC(=O)c3ccccc3)c3n2CCCCC3)cc1	-4	0	-4	-3
CC(=O)c1ccc2c(c1)c(C#N)c1ccccc1[n+]2[O-]	-61	101*	5	-2
Cc1ccc(S(=O)(=O)NC(C(=O)O)c2ccccc2)cc1 (stereo not given)	-176	133*	0	9
COc1cccc(-c2ccc3ncnc(NCc4cccs4)c3c2)c1	54*	-2	-7	-4
COc1ccc(/C=C2\S/C(=N/S(=O)(=O)c3cccs3)NC2=O)cc1	69*	0	6	1
CCN1/C(=C/C(C)=O)Sc2ccc(OC)cc21	14	-1	1	-7
O=C(COC(=O)c1cnc(Cl)c(Cl)c1)NCCC1=CCCCC1	86*	5	-2	11
O=C(COC(=O)C1CCN(S(=O)(=O)c2ccc3c(c2)OCCO3)CC1)NC1CCS(=O)(=O)C1 (stereo not given)	115*	1	-1	-9
CC(=O)N(C)c1ccc(N=NC2C(=O)N(C(N)=S)N=C2C)cc1 (stereo not given)	51*	2	-3	5
Cc1noc(/C=C/Nc2ccc(F)cc2F)c1[N+](=O)[O-]	-7	3	-1	-2
O=C(COC(=O)c1ccc(Br)cc1)NCc1ccccc1	21	-3	1	4
Cn1c2ccccc2c(=O)c2c(=O)n(-c3ccccc3)c(C3CCCCC3)nc21	-19	-1	3	10
CCN1CCN(Cc2c(O)ccc3c2O/C(=C\C=C\c2ccccc2OC)C3=O)CC1	-61	74*	-19	1
O=C1N/C(=N\S(=O)(=O)c2ccccc2)S/C1=C\c1cc([N+](=O)[O-])ccc1O	-106	55*	-1	-1
O=C(CSc1nc2ccccc2nc1N1CCCCC1)N1CCN(C(c2ccccc2)c2ccc(Cl)cc2)CC1 (stereo not given)	nt	nt	-5	0
SMILES	CRFR2-BP antag	CRFR2-BP ag	DDE Tn7 FP inh	Tn6 DDE FP
Cc1ccc(CN(C(=O)c2ccccc2[N+](=O)[O-])C2CCS(=O)(=O)C2)o1 (stereo not given)	58*	2	-5	4
Cc1ccc(N2C(=O)c3cccc4c([N+](=O)[O-])ccc(c34)C2=O)c2cccnc12	20	4	3	11
CC(C)CC(=O)Nc1ccc(C(=O)COC(=O)Cc2n[nH]c(=O)c3ccccc23)cc1	-20	51*	3	-1
CSc1ccccc1NC(=O)CCc1ccccc1	30	-3	-8	3
c1nnc(NCNc2nncs2)s1	-6	60*	0	8
CC(C)(C)c1ccc(C(=O)CC(=O)c2cc(Cl)ccc2O)cc1	-43	-1	2	-1
CCCn1nc([N+](=O)[O-])c(C(C#N)c2nc3ccccc3o2)c(Cl)c1=O (stereo not given)	74*	3	3	-5

Screens from PubChem.
